From ChEMBL document CHEMBL1159109, “Design and synthesis of some new quinoline-3-carbohydrazone derivatives as potential antimycobacterial agents” (Bioorg Med Chem Lett, 2010)
≈ marks a conversion by molar mass, not a printed value.

Legend:
[1] = tested on: Mycobacterium tuberculosis; experiment: Antimycobacterial activity against Mycobacterium tuberculosis H37Rv ATCC 27294 after 7 days by resazurin assay; assay type: functional; conditions: H37Rv ATCC 27294, 168 h
In short: (§1)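 Broth microdilution resazurin assay. Culture diluted to McFarland 2 standard in the same medium and added to fresh medium. Test compounds from 2 mg/mL DMF stocks, first tested at 1, 10 and 100, then at 0.3125–5; DMF-only controls. Incubated 37 °C for 7 days, then 0.01% resazurin added. Blue-to-pink change scored; MIC taken as lowest concentration preventing the colour change.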

Mycobacterium = experiment: Inhibition of Mycobacterium membrane bound ATP synthase; set-up: concentration or dose not given beside the values; conditions: concentration not given here
[2] = tested on: Mycolicibacterium smegmatis; experiment: Antimycobacterial activity against Mycobacterium smegmatis MC2 155 ATCC 19420 after 7 days by resazurin assay; assay type: functional; conditions: MC2 155 ATCC 19420, 168 h; in short: as §1
[3] = tested on: Mycolicibacterium fortuitum; experiment: Antimycobacterial activity against Mycobacterium fortuitum ATCC 19542 after 7 days by resazurin assay; assay type: functional; conditions: ATCC 19542, 168 h
In short: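 M. fortuitum ATCC 19542 culture diluted to McFarland 2 standard in medium and dispensed into 96-well plates. Compounds came from 2 mg/mL DMF stocks and were screened at 1, 10 and 100, then retested at […]. Controls received DMF alone. After 7 days at 37 °C, 0.01% resazurin was added and colour read after 1 h at 37 °C. MIC was the level keeping the dye blue.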

Vero = experiment: Cytotoxicity against african green monkey Vero cells after 72 hrs by MTT assay; assay type: cell-based; conditions: Chlorocebus sabaeus
In short: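 Cells were exposed for 72 h, then viability was read as cellular conversion of MTT to formazan with a non-radioactive cell proliferation kit.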

Row | SMILES | MIC [1] | inhibition (Mycobacterium) | MIC [2] | MIC [3] | IC50 (Vero)
1 | COc1ccc(/C=N/NC(=O)c2cnc3ccc(F)cc3c2N[C@@H](CSc2ccccc2)CC(=O)N(C)C)c(F)c1 | 5 µg/mL (≈ 8.66 µM) | 0% | > 100 µg/mL | > 100 µg/mL | –
2 | CN(C)C(=O)C[C@H](CSc1ccccc1)Nc1c(C(=O)N/N=C/c2cc(F)ccc2O)cnc2ccc(F)cc12 | 10 µg/mL (≈ 17.7 µM) | 0% | > 100 µg/mL | > 100 µg/mL | –
3 | CSCC/C=N/NC(=O)c1cnc2ccc(F)cc2c1N[C@@H](CSc1ccccc1)CC(=O)N(C)C | > 100 µg/mL | 0% | > 100 µg/mL | > 100 µg/mL | –
4 | CN(C)C(=O)C[C@H](CSc1ccccc1)Nc1c(C(=O)N/N=C/c2ccccc2F)cnc2c(C(F)(F)F)cccc12 | 2.5 µg/mL (≈ 4.18 µM) | 90% | 5 µg/mL (≈ 8.37 µM) | > 100 µg/mL | > 62.5 µg/mL
5 | CN(C)C(=O)C[C@H](CSc1ccccc1)Nc1c(C(=O)N/N=C/c2ccccc2F)cnc2ccc(F)cc12 | 1 µg/mL (≈ 1.83 µM) | > 95% | 10 µg/mL (≈ 18.3 µM) | 5 µg/mL (≈ 9.13 µM) | > 62.5 µg/mL
6 | COc1ccc(/C=N/NC(=O)c2cnc3ccc(F)cc3c2N[C@@H](CSc2ccccc2)CC(=O)N(C)C)cc1O | 5 µg/mL (≈ 8.69 µM) | 90% | > 100 µg/mL | 5 µg/mL (≈ 8.69 µM) | > 62.5 µg/mL
7 | CSc1ccccc1/C=N/NC(=O)c1cnc2ccc(F)cc2c1N[C@@H](CSc1ccccc1)CC(=O)N(C)C | > 100 µg/mL | 0% | > 100 µg/mL | > 100 µg/mL | –
8 | CCCCCCCC/C=N/NC(=O)c1cnc2ccc(F)cc2c1N[C@@H](CSc1ccccc1)CC(=O)N(C)C | 1 µg/mL (≈ 1.77 µM) | > 95% | 10 µg/mL (≈ 17.7 µM) | 5 µg/mL (≈ 8.84 µM) | > 62.5 µg/mL
9 | CN(C)C(=O)C[C@H](CSc1ccccc1)Nc1c(C(=O)N/N=C/c2ccc(F)cc2)cnc2ccc(F)cc12 | 1 µg/mL (≈ 1.83 µM) | 95% | 10 µg/mL (≈ 18.3 µM) | 5 µg/mL (≈ 9.13 µM) | > 62.5 µg/mL
10 | CCCCCCCC/C=N/NC(=O)c1cnc2c(C(F)(F)F)cccc2c1N[C@@H](CSc1ccccc1)CC(=O)N(C)C | 1 µg/mL (≈ 1.62 µM) | > 95% | 10 µg/mL (≈ 16.2 µM) | 5 µg/mL (≈ 8.12 µM) | > 62.5 µg/mL
11 | CN(C)C(=O)C[C@H](CSc1ccccc1)Nc1c(C(=O)N/N=C/c2ccc(F)cc2)cnc2c(C(F)(F)F)cccc12 | 5 µg/mL (≈ 8.37 µM) | 90% | > 100 µg/mL | 10 µg/mL (≈ 16.7 µM) | > 62.5 µg/mL
12 | COc1ccc(/C=N/NC(=O)c2cnc3c(C(F)(F)F)cccc3c2N[C@@H](CSc2ccccc2)CC(=O)N(C)C)c(F)c1 | 10 µg/mL (≈ 15.9 µM) | 90% | > 100 µg/mL | > 100 µg/mL | –
13 | CSc1ccccc1/C=N/NC(=O)c1cnc2c(C(F)(F)F)cccc2c1N[C@@H](CSc1ccccc1)CC(=O)N(C)C | > 100 µg/mL | 0% | > 100 µg/mL | > 100 µg/mL | –
14 | CN(C)C(=O)C[C@H](CSc1ccccc1)Nc1c(C(=O)N/N=C/c2cccnc2)cnc2c(C(F)(F)F)cccc12 | 0.625 µg/mL (≈ 1.08 µM) | > 95% | 2.5 µg/mL (≈ 4.31 µM) | 1 µg/mL (≈ 1.72 µM) | > 62.5 µg/mL
15 | CN(C)C(=O)C[C@H](CSc1ccccc1)Nc1c(C(=O)N/N=C/c2cc(F)ccc2O)cnc2c(C(F)(F)F)cccc12 | 10 µg/mL (≈ 16.3 µM) | 0% | > 100 µg/mL | > 100 µg/mL | –
16 | COc1ccc(/C=N/NC(=O)c2cnc3ccc(F)cc3c2N[C@@H](CSc2ccccc2)CC(=O)N(C)C)cc1 | 10 µg/mL (≈ 17.9 µM) | 0% | > 100 µg/mL | > 100 µg/mL | –
17 | CN(C)C(=O)C[C@H](CSc1ccccc1)Nc1c(C(=O)N/N=C/c2ccc(Br)s2)cnc2c(C(F)(F)F)cccc12 | 10 µg/mL (≈ 15 µM) | 90% | > 100 µg/mL | > 100 µg/mL | > 62.5 µg/mL
18 | CSCC/C=N/NC(=O)c1cnc2c(C(F)(F)F)cccc2c1N[C@@H](CSc1ccccc1)CC(=O)N(C)C | 10 µg/mL (≈ 17.3 µM) | 90% | > 100 µg/mL | > 100 µg/mL | –
19 | CN(C)C(=O)C[C@H](CSc1ccccc1)Nc1c(C(=O)N/N=C/c2cccc(OC(F)(F)C(F)F)c2)cnc2ccc(F)cc12 | 0.625 µg/mL (≈ 0.968 µM) | > 95% | 2.5 µg/mL (≈ 3.87 µM) | 1 µg/mL (≈ 1.55 µM) | > 62.5 µg/mL
20 | CN(C)C(=O)C[C@H](CSc1ccccc1)Nc1c(C(=O)N/N=C/c2cccc(OC(F)(F)C(F)F)c2)cnc2c(C(F)(F)F)cccc12 | 1 µg/mL (≈ 1.44 µM) | > 95% | 5 µg/mL (≈ 7.19 µM) | 2.5 µg/mL (≈ 3.59 µM) | > 62.5 µg/mL
21 | CN(C)C(=O)C[C@H](CSc1ccccc1)Nc1c(C(=O)N/N=C/c2ccc(OC(F)(F)F)cc2)cnc2ccc(F)cc12 | 2.5 µg/mL (≈ 4.07 µM) | 90% | > 100 µg/mL | 5 µg/mL (≈ 8.15 µM) | > 62.5 µg/mL
22 | COc1ccc(/C=N/NC(=O)c2cnc3c(C(F)(F)F)cccc3c2N[C@@H](CSc2ccccc2)CC(=O)N(C)C)cc1O | 5 µg/mL (≈ 7.99 µM) | 90% | > 100 µg/mL | 10 µg/mL (≈ 16 µM) | > 62.5 µg/mL
23 | CN(C)C(=O)C[C@H](CSc1ccccc1)Nc1c(C(=O)N/N=C/c2ccc(OC(F)(F)F)cc2)cnc2c(C(F)(F)F)cccc12 | 5 µg/mL (≈ 7.53 µM) | 90% | > 100 µg/mL | 5 µg/mL (≈ 7.53 µM) | > 62.5 µg/mL
24 | CN(C)C(=O)C[C@H](CSc1ccccc1)Nc1c(C(=O)N/N=C/c2cccnc2)cnc2ccc(F)cc12 | 5 µg/mL (≈ 9.42 µM) | 90% | > 100 µg/mL | 10 µg/mL (≈ 18.8 µM) | > 62.5 µg/mL
25 | NNC(=O)c1ccncc1 [ISONIAZID] | 1 µg/mL (≈ 7.29 µM) | > 95% | 50 µg/mL (≈ 365 µM) | 12.5 µg/mL (≈ 91.1 µM) | > 62.5 µg/mL
26 | COc1ccc(/C=N/NC(=O)c2cnc3c(C(F)(F)F)cccc3c2N[C@@H](CSc2ccccc2)CC(=O)N(C)C)cc1 | > 100 µg/mL | 0% | > 100 µg/mL | > 100 µg/mL | –
27 | CO[C@H]1/C=C/O[C@@]2(C)Oc3c(C)c(O)c4c(O)c(c(/C=N/N5CCN(C)CC5)c(O)c4c3C2=O)NC(=O)/C(C)=C\C=C\[C@H](C)[C@H](O)[C@@H](C)[C@@H](O)[C@@H](C)[C@H](OC(C)=O)[C@@H]1C [RIFAMPIN] | 0.5 µg/mL (≈ 0.608 µM) | > 95% | 1.5 µg/mL (≈ 1.82 µM) | 1.5 µg/mL (≈ 1.82 µM) | > 62.5 µg/mL
28 | CN(C)C(=O)C[C@H](CSc1ccccc1)Nc1c(C(=O)N/N=C/c2ccc(Br)s2)cnc2ccc(F)cc12 | > 100 µg/mL | 0% | > 100 µg/mL | > 100 µg/mL | –
